Experimental data from ChEMBL document CHEMBL4765317, “Novel bacterial topoisomerase inhibitors derived from isomannide” (Eur J Med Chem, 2020).
Converted amounts (≈) assume the structure as drawn.

Key:
Staphylococcus aureus [1] = assay: Antibacterial activity against Staphylococcus aureus ATCC 29213 assessed as reduction in bacterial growth by CLSI based broth microdilution method; assay type: functional
Staphylococcus aureus [2] = assay: Antibacterial activity against Staphylococcus aureus USA300 assessed as reduction in bacterial growth by CLSI based broth microdilution method; assay type: functional
Staphylococcus aureus [3] = assay: Antibacterial activity against cystic fibrosis patient isolate Staphylococcus aureus assessed as reduction in bacterial growth by CLSI based broth microdilution method; assay type: functional
[4] = target: Voltage-gated inwardly rectifying potassium channel KCNH2 (Homo sapiens, UniProt Q12809); assay: Inhibition of human ERG
Chain of Voltage-gated inwardly rectifying potassium channel KCNH2 (Q12809 whole entry): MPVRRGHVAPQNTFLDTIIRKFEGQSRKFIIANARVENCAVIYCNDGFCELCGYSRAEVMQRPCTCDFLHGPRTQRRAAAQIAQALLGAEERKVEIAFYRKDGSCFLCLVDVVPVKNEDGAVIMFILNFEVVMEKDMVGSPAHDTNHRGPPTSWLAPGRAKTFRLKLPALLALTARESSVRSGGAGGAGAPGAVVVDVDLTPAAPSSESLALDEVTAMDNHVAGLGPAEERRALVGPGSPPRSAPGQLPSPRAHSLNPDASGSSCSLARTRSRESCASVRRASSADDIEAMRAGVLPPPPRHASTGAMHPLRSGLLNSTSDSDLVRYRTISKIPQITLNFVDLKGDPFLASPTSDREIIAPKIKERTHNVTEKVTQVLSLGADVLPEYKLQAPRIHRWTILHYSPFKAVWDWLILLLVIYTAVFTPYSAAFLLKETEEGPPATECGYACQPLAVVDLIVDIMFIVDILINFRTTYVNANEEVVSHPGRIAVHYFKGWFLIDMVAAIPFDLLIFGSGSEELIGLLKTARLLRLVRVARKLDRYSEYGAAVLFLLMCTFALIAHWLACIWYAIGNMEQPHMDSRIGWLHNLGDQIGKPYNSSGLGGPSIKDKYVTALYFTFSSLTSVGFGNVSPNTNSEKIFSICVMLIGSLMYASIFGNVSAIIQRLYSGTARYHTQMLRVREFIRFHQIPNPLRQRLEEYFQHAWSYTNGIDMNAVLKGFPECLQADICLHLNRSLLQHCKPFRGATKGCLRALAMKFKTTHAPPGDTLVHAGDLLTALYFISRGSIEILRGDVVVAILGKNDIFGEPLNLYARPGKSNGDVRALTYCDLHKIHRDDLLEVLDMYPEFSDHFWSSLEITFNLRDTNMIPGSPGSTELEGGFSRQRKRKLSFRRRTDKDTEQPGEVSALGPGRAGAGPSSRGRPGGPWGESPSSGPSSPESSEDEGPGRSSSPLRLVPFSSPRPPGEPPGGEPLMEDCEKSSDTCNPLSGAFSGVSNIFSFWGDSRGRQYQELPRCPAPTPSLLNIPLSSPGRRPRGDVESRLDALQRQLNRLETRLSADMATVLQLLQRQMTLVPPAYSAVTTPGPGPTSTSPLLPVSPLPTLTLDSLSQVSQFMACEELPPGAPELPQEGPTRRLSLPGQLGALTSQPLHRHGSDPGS

Staphylococcus aureus [5] = assay: Antibacterial activity against methicillin-resistant Staphylococcus aureus DRL-3161 assessed as reduction in bacterial growth by CLSI based broth microdilution method; assay type: functional
Streptococcus pyogenes = assay: Antibacterial activity against Streptococcus pyogenes LSI-1235 assessed as reduction in bacterial growth by CLSI based broth microdilution method; assay type: functional
Streptococcus pneumoniae [6] = assay: Antibacterial activity against penicillin-susceptible Streptococcus pneumoniae LSI-4234 assessed as reduction in bacterial growth by CLSI based broth microdilution method; assay type: functional
Streptococcus pneumoniae [7] = assay: Antibacterial activity against penicillin-resistant Streptococcus pneumoniae LSI-4246 assessed as reduction in bacterial growth by CLSI based broth microdilution method; assay type: functional
Enterococcus faecium [8] = assay: Antibacterial activity against Vancomycin-susceptible Enterococcus faecium DRL-4193 assessed as reduction in bacterial growth by CLSI based broth microdilution method; assay type: functional
Enterococcus faecium [9] = assay: Antibacterial activity against Vancomycin-resistant Enterococcus faecium LSI-3340 assessed as reduction in bacterial growth by CLSI based broth microdilution method; assay type: functional
Enterococcus faecalis = assay: Antibacterial activity against Enterococcus faecalis ATCC 29212 assessed as reduction in bacterial growth by CLSI based broth microdilution method; assay type: functional
[10] = Inhibition of Staphylococcus aureus topoisomerase IV using kDNA as substrate incubated for 30 mins by gel electrophoresis analysis
Staphylococcus aureus [11] = assay: Selectivity index, ratio of IC50 for inhibition of Staphylococcus aureus topoisomerase IV to IC50 for inhibition of Staphylococcus aureus DNA gyrase
Procedure, shortened: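 Ratio of S. aureus TopoIV IC50 to S. aureus DNA gyrase IC50, both from gel-based assays. TopoIV read-out was inhibition of decatenation; gyrase read-out was inhibition of supercoiling.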

Staphylococcus aureus [12] = assay: Antibacterial activity against Staphylococcus aureus 3527 assessed as reduction in bacterial growth by CLSI based broth microdilution method; assay type: functional
Procedure, shortened: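 Host is a multidrug-resistant MRSA clinical isolate (formerly 1095), the parent of an isogenic D83N gyrase mutant. MIC was read by CLSI broth microdilution and reported in µg/mL.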

Staphylococcus aureus [13] = assay: Antibacterial activity against Staphylococcus aureus harboring DNA gyrase D83N mutant assessed as reduction in bacterial growth by CLSI based broth microdilution method; assay type: functional
Procedure, shortened: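 MIC against an isogenic NBTI-resistant daughter strain carrying a D83N substitution in DNA gyrase, originally selected under NBTI pressure from multidrug-resistant MRSA isolate 3527. CLSI broth microdilution was used, with values in µg/mL.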

Staphylococcus aureus [14] = assay: Selectivity index, fold shift in MIC between parent and mutant; assay type: functional
Procedure, shortened: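 MICs by CLSI broth microdilution in µg/mL against multidrug-resistant MRSA isolate 3527 (formerly 1095) and its isogenic NBTI-resistant daughter strain carrying a gyrase D83N substitution. Value is the fold shift in MIC between parent and mutant.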

[15] = Inhibition of Staphylococcus aureus DNA gyrase using relaxed pBR322 DNA as substrate incubated for 30 mins by agarose gel electrophoresis method

| Compound | MIC (Staphylococcus aureus [1]) | MIC (Staphylococcus aureus [2]) | MIC (Staphylococcus aureus [3]) | IC50 [4] | IC50 ([10]; read-out: IC50) | MIC (Staphylococcus aureus [12]) | MIC (Staphylococcus aureus [13]) | Ratio (Staphylococcus aureus [14]) | IC50 [15] | other results |
| --- | --- | --- | --- | --- | --- | --- | --- | --- | --- | --- |
| COc1ccc2nccc(CC[C@@]3(O)CO[C@@H]4[C@@H](NCc5ccc6c(c5)OCCO6)CO[C@@H]43)c2c1 | 16 µg/mL (≈ 33.4 µM) | 16 µg/mL (≈ 33.4 µM) | 16 µg/mL (≈ 33.4 µM) |  |  |  |  |  |  |  |
| COc1ccc2ncc(F)c(CC[C@]3(O)CC[C@H](NCc4ccc5c(c4)OCCO5)CC3)c2n1 |  |  |  | 2.3 µM |  |  |  |  |  |  |
| COc1ccc2ncc(F)c(CC[C@]3(O)CC[C@@H](NCc4ccc5c(c4)OCCO5)CC3)c2n1 |  |  |  | 2.2 µM |  |  |  |  |  |  |
| COc1ccc2nccc(CC[C@@]3(O)CO[C@@H]4[C@@H](NCc5ccc(C)cc5)CO[C@@H]43)c2c1 | > 8 µg/mL | > 8 µg/mL | > 8 µg/mL |  |  |  |  |  |  |  |
| COc1ccc2ncc(F)c(CC[C@H]3OC[C@H](NCc4ccc(Cl)c(Cl)c4)CO3)c2n1 |  |  |  | 7.9 µM |  |  |  |  |  |  |
| COc1ccc2ncc(F)c(CC[C@H]3OC[C@H](NCc4cc5c(cn4)OCCO5)CO3)c2n1 |  |  |  | 15 µM |  |  |  |  |  |  |
| COc1ccc2ncc(F)c(CC[C@]3(O)CC[C@H](NCc4ccc(Cl)c(Cl)c4)CC3)c2n1 |  |  |  | 3.8 µM |  |  |  |  |  |  |
| COc1ccc2ncc(F)c(CC[C@H]3OC[C@H](NCc4ccc5c(c4)OCCO5)CO3)c2n1 | < 0.25 µg/mL | 0.125 µg/mL (≈ 0.274 µM) | 0.25 µg/mL (≈ 0.549 µM) | 8 µM | 1000 nM | ≤ 0.25 µg/mL | 4 µg/mL (≈ 8.78 µM) | > 16 | 30 nM | MIC (Staphylococcus aureus [5]): ≤ 0.06 µg/mL; MIC (Streptococcus pyogenes): ≤ 0.06 µg/mL; MIC (Streptococcus pneumoniae [6]): 0.25 µg/mL (≈ 0.549 µM); MIC (Streptococcus pneumoniae [7]): ≤ 0.06 µg/mL; MIC (Enterococcus faecium [8]): 0.12 µg/mL (≈ 0.263 µM); MIC (Enterococcus faecium [9]): 0.12 µg/mL (≈ 0.263 µM); MIC (Enterococcus faecalis): 0.5 µg/mL (≈ 1.1 µM); Ratio IC50 (Staphylococcus aureus [11]): 33 |
| COc1ccc2nccc(CC[C@@]3(O)CO[C@@H]4[C@@H](NCc5ccccc5)CO[C@@H]43)c2c1 | > 8 µg/mL | > 8 µg/mL | > 8 µg/mL |  |  |  |  |  |  |  |
| COc1ccc2ncc(F)c(CC[C@@]3(O)CO[C@@H]4[C@@H](NCc5ccc(C)cc5)CO[C@@H]43)c2n1 | 1 µg/mL (≈ 2.21 µM) | 2 µg/mL (≈ 4.41 µM) | 2 µg/mL (≈ 4.41 µM) |  | 7500 nM | 2 µg/mL (≈ 4.41 µM) | 16 µg/mL (≈ 35.3 µM) | 8 | 180 nM | Ratio IC50 (Staphylococcus aureus [11]): 42 |
| COc1ccc2ncc(F)c(CC[C@@]3(O)CO[C@@H]4[C@@H](NCc5ccc6c(n5)NC(=O)CO6)CO[C@@H]43)c2n1 | 2 µg/mL (≈ 3.91 µM) | 1 µg/mL (≈ 1.95 µM) | 2 µg/mL (≈ 3.91 µM) | 12 µM |  | 1 µg/mL (≈ 1.95 µM) | 8 µg/mL (≈ 15.6 µM) | 8 | 540 nM | IC50 [10]: Not Active |
| COc1ccc2ncc(F)c(CC[C@@]3(O)CO[C@@H]4[C@@H](NCc5ccc(Cl)c(Cl)c5)CO[C@@H]43)c2n1 | ≤ 0.25 µg/mL | 0.5 µg/mL (≈ 0.984 µM) | 0.5 µg/mL (≈ 0.984 µM) |  | 2900 nM | 0.25 µg/mL (≈ 0.492 µM) | 4 µg/mL (≈ 7.87 µM) |  | 200 nM |  |
| COc1ccc2ncc(F)c(CC[C@@]3(O)CO[C@@H]4[C@@H](NCc5ccc6c(c5)OCCO6)CO[C@@H]43)c2n1 | 0.5 µg/mL (≈ 1 µM) | 1 µg/mL (≈ 2.01 µM) | 1 µg/mL (≈ 2.01 µM) | 20 µM | 2600 nM | 1 µg/mL (≈ 2.01 µM) | 4 µg/mL (≈ 8.04 µM) | 4 | 200 nM | Ratio IC50 (Staphylococcus aureus [11]): 13 |
